Screening results: PubChem BioAssay, several laboratories
FLuc stim CS: FLuc activators, initial screening, artefact control for FLuc-dependent activation tests, biochemical, ATPlite luminescence | Luciferin 4-monooxygenase (Photinus pyralis), P08659 | 200,000 tested, under 10 active | AID 1027, 2008 | ATPlite luciferase biochemical, 10 min; 0 = ATP-free wells, 1 = DMSO control | activation factor at 10 µM;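 active means luciferase activation factor, scaled between plate controls, of at least 2 with compound at 10 µM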
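Assay system: Luciferase/luciferin detection reagent, cell-free biochemical luciferase assay / Also added: ATP substrate / Schedule: 10 min at ambient temperature / Measured by: luminescence measurement of luciferase light output / Benchmarks: low control with PBS replacing ATP, high control enzyme plus ATP without compound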
FLuc inhib CS: firefly luciferase enzyme inhibitors, primary screen, artefact control for luciferase-based inhibitor screens, biochemical, luminescence, ATPLite; 10 min; actives 1.5% (n = 200,000); inhibition, % at 10 µM;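 active means inhibition above about 50% when tested at 10 µM, limit read from the data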
PKD1 inh: inhibitors of human PKD1 kinase, biochemical, fluorescence polarization; inhibition, % (no concentration beside the values); PKD1 kinase fluorescence polarization assay; AID 797, 2007; actives 0.056% (n = 200,000); in the data active means inhibition above about 50%
PPC-1+TRAIL kill: compounds killing PPC-1 cancer cells with TRAIL present, primary screen, TRAIL potentiator project, ATPLite luminescence, uHTS; PPC-1 cells + TRAIL, ATPLite viability luminescence; cell killing (% activity), % at 4 µM or 5 µM; actives 0.41% (n = 220,000);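 active means cell killing above 50% in the first pass at 4 µM, then a duplicate retest at 5 µM averaging 50% or more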;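 further: plate controls were cells with TRAIL plus DMSO for no effect and medium-only wells lacking cells for full effect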
C8 TRAIL sens: viability loss with TRAIL in NB7+C8 cells, primary screen, TRAIL sensitizer project, cell-based, ATPlite luminescence; inhibition (viability loss, TRAIL sensitization), % at 10 µM; actives 1% (n = 360,000); AID 624354, 2012;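 active means compounds causing at least 50% loss of cell viability in the single-dose screen, relative to plate controls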
Wee1 degr inh: Wee1 degradation inhibitors, primary screen, cell-based, HeLa, Wee1K328M-luciferase, luminescence; actives 1.2% (n = 220,000); AID 1321, 2008; HeLa Luc-Wee1K328M stability; 100% = proteasome inhibitor MG132 effect; reporter increase, % at 5 µM;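 active means activation above the mean of all tested compounds plus 3 SD, set per screening run, cut at about 8.8% in these data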;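 further: cells exposed to compound for 20 h before luminescence read; 0% = DMSO alone and 100% = MG132 at 30 µM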
Target sequence (P30291 whole entry K328M): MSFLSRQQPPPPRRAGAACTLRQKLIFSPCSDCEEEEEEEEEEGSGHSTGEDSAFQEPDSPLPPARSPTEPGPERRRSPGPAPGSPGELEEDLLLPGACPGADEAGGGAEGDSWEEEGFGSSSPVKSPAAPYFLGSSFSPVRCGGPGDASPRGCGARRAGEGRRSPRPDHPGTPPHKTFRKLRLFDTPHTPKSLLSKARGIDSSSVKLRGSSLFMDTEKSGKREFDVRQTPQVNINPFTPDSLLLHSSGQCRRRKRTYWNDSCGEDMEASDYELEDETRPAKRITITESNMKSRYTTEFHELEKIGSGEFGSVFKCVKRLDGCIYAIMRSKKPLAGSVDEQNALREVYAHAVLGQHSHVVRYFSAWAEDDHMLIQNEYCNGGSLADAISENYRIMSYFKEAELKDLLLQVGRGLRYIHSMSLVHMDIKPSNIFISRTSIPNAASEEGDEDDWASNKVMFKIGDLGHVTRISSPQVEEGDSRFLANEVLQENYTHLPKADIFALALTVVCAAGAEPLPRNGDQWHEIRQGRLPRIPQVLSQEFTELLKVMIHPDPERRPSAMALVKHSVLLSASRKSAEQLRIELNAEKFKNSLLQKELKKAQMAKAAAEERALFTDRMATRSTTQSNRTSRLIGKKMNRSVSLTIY
* hit, by the source's call. Sampled rows, rich in hits. Any-hit rate of the full collection: about 2.2%.

What do the screens show for `COc1cccc(CSc2nc3ccccc3[nH]2)c1`?
FLuc stim CS: 0.3; FLuc inhib CS: 67*; PKD1 inh: -4; PPC-1+TRAIL kill: 35; C8 TRAIL sens: 31; Wee1 degr inh: 9.0*

What do the screens show for `CCCCN(C)C(=O)c1nc2ccccn2c1CN1CCN(C(=O)c2cccs2)CC1`?
FLuc stim CS: 1; FLuc inhib CS: 0; PKD1 inh: 0; PPC-1+TRAIL kill: 16; C8 TRAIL sens: 1; Wee1 degr inh: 0

How did O=S(=O)(Cc1ccccc1Cl)NCCOc1ccccc1 do in these assays?
FLuc stim CS: 1.1; FLuc inhib CS: -5; PKD1 inh: -6; PPC-1+TRAIL kill: 24; C8 TRAIL sens: 13; Wee1 degr inh: 9.0*

How did COc1ccc(CSC2=CS(=O)(=O)c3ccccc3N2)cc1 do in these assays?
FLuc stim CS: 1.1; FLuc inhib CS: -8; PKD1 inh: 0; PPC-1+TRAIL kill: 4; C8 TRAIL sens: 2; Wee1 degr inh: 9.7*

Results for CC(=O)OCC1=C[C@@H]2OC(=O)C3=CO[C@@H](O[C@@H]4O[C@H](CO)[C@@H](O)[C@H](O)[C@H]4O)[C@H]1[C@@H]32 ?
C8 TRAIL sens: 3

Results for CCOc1ccccc1NC(=O)COC(=O)C(Cc1ccccc1)NC(=O)c1ccco1 (stereo not given) ?
C8 TRAIL sens: -5

What do the screens show for `Cc1ccc(C)c(Sc2ccc(NC(=O)CCl)cc2)c1`?
FLuc stim CS: 1; FLuc inhib CS: -4; PKD1 inh: -5; PPC-1+TRAIL kill: 0; Wee1 degr inh: 16*

Results for CC(C)(C)C1CCc2c(sc(NC(=O)c3cccs3)c2C(N)=O)C1 (stereo not given) ?
FLuc stim CS: 0.4; FLuc inhib CS: 58*; PKD1 inh: -4; PPC-1+TRAIL kill: 24; C8 TRAIL sens: 42; Wee1 degr inh: 3

Results for COc1cccc(C(=O)Nc2nnc(SCC(=O)Nc3ccc(NC(C)=O)cc3)s2)c1 ?
C8 TRAIL sens: 68*

Results for CC1=C(C)C(C)=C(C#N)C(=C(C#N)C#N)N1 ?
PPC-1+TRAIL kill: -9; C8 TRAIL sens: 5; Wee1 degr inh: 1

What do the screens show for `O=C(O)/C(=C\C(=O)c1ccccc1)Nc1ccccc1`?
PPC-1+TRAIL kill: -10; Wee1 degr inh: -3

What do the screens show for `O=C(N/N=C\C=C\c1ccc2c(c1)OCO2)C1COc2ccccc2O1` (stereo not given)?
FLuc stim CS: 1; FLuc inhib CS: 3; PKD1 inh: -6; PPC-1+TRAIL kill: 22; C8 TRAIL sens: -5; Wee1 degr inh: 9.3*

How did COc1ccc2[nH]cc(C(=O)CCl)c2c1 do in these assays?
PPC-1+TRAIL kill: 22; C8 TRAIL sens: 75*; Wee1 degr inh: 2

How did CC1CCCCN1C(=O)COc1ccc2ccc(=O)oc2c1 (stereo not given) do in these assays?
FLuc stim CS: 1; FLuc inhib CS: 1; PKD1 inh: -3; PPC-1+TRAIL kill: 20; C8 TRAIL sens: -1; Wee1 degr inh: 0

What do the screens show for `Cc1ccccc1Nc1c(-c2ccc(N3CCOCC3)cc2)nc2ncccn12`?
FLuc stim CS: 0.4; FLuc inhib CS: 59*; PKD1 inh: 8; PPC-1+TRAIL kill: 33; C8 TRAIL sens: -12; Wee1 degr inh: 4

Results for CCN(CC)c1ccc(/C=N/N2CCOCC2)cc1 ?
FLuc stim CS: 0.5; FLuc inhib CS: 52*; PKD1 inh: -14; PPC-1+TRAIL kill: 33; C8 TRAIL sens: 5; Wee1 degr inh: -1

Results for CCOC(=O)C1CCCN(CC(=O)Nc2nccs2)C1 (stereo not given) ?
C8 TRAIL sens: -3

Results for Clc1ccc(/C=C/c2ncc3ccccn23)cc1 ?
FLuc stim CS: 0.3; FLuc inhib CS: 67*; PKD1 inh: -7; C8 TRAIL sens: 1; Wee1 degr inh: 2

Results for Cc1ccccc1-c1nnc(-c2ccccc2)o1 ?
FLuc stim CS: 0.6; FLuc inhib CS: 35; PKD1 inh: 0; PPC-1+TRAIL kill: 34; C8 TRAIL sens: 21; Wee1 degr inh: 1

How did Cc1ccc2nc(-c3ccc(NC(=O)CCS(=O)(=O)c4ccccc4)cc3)sc2c1 do in these assays?
FLuc stim CS: 0.9; FLuc inhib CS: 11; PKD1 inh: 7; PPC-1+TRAIL kill: 45; C8 TRAIL sens: 88*; Wee1 degr inh: -2

What do the screens show for `COc1cccc(-c2noc(-c3cccs3)n2)c1`?
FLuc stim CS: 0.5; FLuc inhib CS: 50*; PKD1 inh: -4; PPC-1+TRAIL kill: 26; C8 TRAIL sens: 21; Wee1 degr inh: 3
